How the values were obtained:
[1] = system: 4T1 murine breast cancer lysates; assay: Cleavage of ACC peptide substrates in tumor lysate; format: biochemical, mouse; settings: E64 10 μM preincubation, 4T1 lysate, acidic pH; Fig. 1D
Method in brief: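 ACC-reporter peptide substrates were added to 4T1 murine breast cancer lysate at acidic pH, with or without prior preincubation with the cysteine cathepsin inhibitor E64 (10 μM). Cleavage velocity was plotted as mean ± SD, n=3.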

immortalized macrophages = assay: Probe activation in cells by flow cytometry; format: cell-based; settings: E64d pretreatment; Fig. S4

In the case of `CC(C)C[C@H](NC(=O)[C@H]1O[C@@H]1C(=O)O)C(=O)NCCCCN=C(N)N` [E64], the “Effect of preincubation with the inhibitor on cleavage of ACC substrates 1-3” value [1] is reported as “fully abrogated cleavage”.
`CCOC(=O)[C@H]1O[C@@H]1C(=O)N[C@@H](CC(C)C)C(=O)NCCC(C)C` [E64d] was tested, and the “Effect of inhibitor pretreatment on labelling of cells by probe 5” value (immortalized macrophages) was “strongly diminished labelling”.
